Assays:
Format in all cases: functional
Candida albicans [1] = experiment: Antifungal activity against Candida albicans SP3902 after 48 hrs by broth microdilution method; settings: SP3902, 48 h
Procedure, shortened: (§1)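 Modified CLSI M27-A2 broth microdilution. Yeast at (0.5−1) × 10^3 CFU/mL in MOPS-buffered RPMI 1640 was mixed 1:1 with peptide serially diluted in 0.2% BSA and incubated 48 h at 28 °C. Absorbance was read at 492 nm; MIC is the lowest concentration inhibiting 95% of growth. Triplicate, three biological replicates.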

Candida albicans [2] = experiment: Antifungal activity against fluconazole-resistant Candida albicans 56214 after 48 hrs by broth microdilution method; settings: Candida albicans, 56214, 48 h; procedure, shortened: as §1
Candida albicans [3] = experiment: Antifungal activity against Candida albicans cgmcc 2.2086 after 48 hrs by broth microdilution method; settings: cgmcc 2.2086, 48 h; procedure, shortened: as §1
Candida albicans [4] = experiment: Antifungal activity against Candida albicans cgmcc 2.2086 in presence of 25% human heat-inactivated serum by broth dilution method
Candida albicans [5] = experiment: Antifungal activity against Candida albicans cgmcc 2.2086 in presence of ZnCl2 by broth dilution method
Candida albicans [6] = experiment: Antifungal activity against Candida albicans SP3903 after 48 hrs by broth microdilution method; settings: SP3903, 48 h; procedure, shortened: as §1
Candida albicans [7] = experiment: Fungicidal activity against fluconazole-resistant Candida albicans 17546 after 96 hrs; settings: Candida albicans, 17546, 96 h; read-out: MFC99.9
Procedure, shortened: (§2)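 After the 48 h, 28 °C broth microdilution in MOPS-buffered RPMI 1640 (inoculum (0.5−1) × 10^3 CFU/mL), 50 μL from each well was plated on YM agar for a further 48 h at 28 °C. MFC is the lowest concentration killing at least 99.9% of cells. Triplicate, three biological replicates.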

Candida albicans [8] = experiment: Antifungal activity against Candida albicans isolated from alveolar fluid after 48 hrs by broth microdilution method; procedure, shortened: as §1
Candida albicans [9] = experiment: Antifungal activity against Candida albicans cgmcc 2.2086 in presence of NH4Cl by broth dilution method
Candida albicans [10] = experiment: Fungicidal activity against Candida albicans SP3876 after 96 hrs; settings: SP3876, 96 h, read-out: MFC99.9; procedure, shortened: as §2
Candida albicans [11] = experiment: Fungicidal activity against fluconazole-resistant Candida albicans 56214 after 96 hrs; settings: Candida albicans, 56214, 96 h; read-out: MFC99.9; procedure, shortened: as §2
Candida albicans [12] = experiment: Antifungal activity against Candida albicans cgmcc 2.2086 in presence of CaCl2 by broth dilution method
Candida tropicalis [13] = experiment: Fungicidal activity against Candida tropicalis cgmcc 2.1975 after 96 hrs; settings: cgmcc 2.1975, 96 h, read-out: MFC99.9
Procedure, shortened: (§3)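 Wells from the 48 h, 28 °C RPMI 1640/MOPS microdilution plates were plated on YM agar and incubated a further 48 h at 28 °C. MFC is the lowest concentration killing at least 99.9% of cells. Run in triplicate with three biological replicates.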

Candida albicans [14] = experiment: Antifungal activity against Candida albicans cgmcc 2.2086 in presence of MgCl2 by broth dilution method
Candida albicans [15] = experiment: Fungicidal activity against Candida albicans SP3902 after 96 hrs; settings: SP3902, 96 h, read-out: MFC99.9; procedure, shortened: as §2
Candida albicans [16] = experiment: Fungicidal activity against Candida albicans SP3931 after 96 hrs; settings: SP3931, 96 h, read-out: MFC99.9; procedure, shortened: as §2
Candida albicans [17] = experiment: Antifungal activity against Candida albicans cgmcc 2.2086 in presence of 12.5% human heat-inactivated serum by broth dilution method
Candida albicans [18] = experiment: Antifungal activity against Candida albicans 14936 after 48 hrs by broth microdilution method; settings: Candida albicans, 14936, 48 h; procedure, shortened: as §1
Candida albicans [19] = experiment: Fungicidal activity against Candida albicans isolated from alveolar fluid after 96 hrs; settings: read-out: MFC99.9; procedure, shortened: as §2
Candida albicans [20] = experiment: Fungicidal activity against Candida albicans 14936 after 96 hrs; settings: Candida albicans, 14936, 96 h; read-out: MFC99.9; procedure, shortened: as §2
Candida albicans [21] = experiment: Antifungal activity against Candida albicans cgmcc 2.2086 in presence of NaCl by broth dilution method
Pichia kudriavzevii [22] = experiment: Antifungal activity against Candida krusei cgmcc 2.1857 after 48 hrs by broth microdilution method; settings: cgmcc 2.1857, 48 h
Procedure, shortened: (§4)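 Modified CLSI M27-A2 broth microdilution. Yeast were suspended in MOPS-buffered RPMI 1640 at a final (0.5−1) × 10^3 CFU/mL and mixed 1:1 with peptide serially diluted in 0.2% BSA. Plates were incubated 48 h at 28 °C and read at A492. MIC is the lowest concentration giving 95% inhibition. Run in triplicate with three biological replicates.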

Candida albicans [23] = experiment: Antifungal activity against Candida albicans SP3876 after 48 hrs by broth microdilution method; settings: SP3876, 48 h; procedure, shortened: as §1
Candida albicans [24] = experiment: Antifungal activity against Candida albicans cgmcc 2.2086 in presence of FeCl3 by broth dilution method
Candida albicans [25] = experiment: Antifungal activity against Candida albicans cgmcc 2.2086 in presence of 50% human heat-inactivated serum by broth dilution method
Candida albicans [26] = experiment: Fungicidal activity against Candida albicans SP3903 after 96 hrs; settings: SP3903, 96 h, read-out: MFC99.9; procedure, shortened: as §2
Candida albicans [27] = experiment: Antifungal activity against Candida albicans SP3931 after 48 hrs by broth microdilution method; settings: SP3931, 48 h; procedure, shortened: as §1
Candida albicans [28] = experiment: Antifungal activity against Candida albicans 58288 after 48 hrs by broth microdilution method; settings: Candida albicans, 58288, 48 h; procedure, shortened: as §1
Candida albicans [29] = experiment: Fungicidal activity against Candida albicans 58288 after 96 hrs; settings: Candida albicans, 58288, 96 h; read-out: MFC99.9; procedure, shortened: as §2
Candida albicans [30] = experiment: Antifungal activity against Candida albicans cgmcc 2.2086 in presence of KCl by broth dilution method
Candida albicans [31] = experiment: Antifungal activity against fluconazole-resistant Candida albicans 17546 after 48 hrs by broth microdilution method; settings: Candida albicans, 17546, 48 h; procedure, shortened: as §1
Candida tropicalis [32] = experiment: Antifungal activity against Candida tropicalis cgmcc 2.1975 after 48 hrs by broth microdilution method; settings: cgmcc 2.1975, 48 h; procedure, shortened: as §4
Candida parapsilosis [33] = experiment: Fungicidal activity against Candida parapsilosis cgmcc 2.3989 after 96 hrs; settings: Lodderomyces parapsilosis, cgmcc 2.3989, 96 h; read-out: MFC99.9; procedure, shortened: as §3
Candida albicans [34] = experiment: Fungicidal activity against Candida albicans cgmcc 2.2086 after 96 hrs; settings: cgmcc 2.2086, 96 h, read-out: MFC99.9; procedure, shortened: as §2
Pichia kudriavzevii [35] = experiment: Fungicidal activity against Candida krusei cgmcc 2.1857 after 96 hrs; settings: cgmcc 2.1857, 96 h, read-out: MFC99.9; procedure, shortened: as §3
Candida albicans [36] = experiment: Antifungal activity against fluconazole-resistant Candida albicans 56452 after 48 hrs by broth microdilution method; settings: Candida albicans, 56452, 48 h; procedure, shortened: as §1
Candida parapsilosis [37] = experiment: Antifungal activity against Candida parapsilosis cgmcc 2.3989 after 48 hrs by broth microdilution method; settings: Lodderomyces parapsilosis, cgmcc 2.3989, 48 h; procedure, shortened: as §4
Candida albicans [38] = experiment: Fungicidal activity against fluconazole-resistant Candida albicans 56452 after 96 hrs; settings: Candida albicans, 56452, 96 h; read-out: MFC99.9; procedure, shortened: as §2

CC(=O)N1CCN(c2ccc(OCC3COC(Cn4ccnc4)(c4ccc(Cl)cc4Cl)O3)cc2)CC1 (stereo unspecified) [KETOCONAZOLE]
> 64 µM: MIC95 (Candida albicans [1]) | MIC95 (Candida albicans [6]) | MFC (Candida albicans [10]) | MFC (Candida albicans [11]) | MFC (Candida albicans [15]) | MFC (Candida albicans [16]) | MIC95 (Candida albicans [18]) | MFC (Candida albicans [20]) | MIC95 (Candida albicans [23]) | MFC (Candida albicans [26]) | MIC95 (Candida albicans [27]) | MFC (Candida albicans [29]) | MFC (Candida albicans [38])
0.25 µM: MIC95 (Candida albicans [3]) | MIC (Candida albicans [4]) | MIC (Candida albicans [5]) | MIC (Candida albicans [9]) | MIC (Candida albicans [14]) | MIC (Candida albicans [17]) | MIC (Candida albicans [21]) | MIC (Candida albicans [24]) | MIC (Candida albicans [30]) | MIC95 (Candida tropicalis [32]) | MIC95 (Candida parapsilosis [37])
2 µM: MFC (Candida albicans [19])
64 µM: MIC95 (Candida albicans [2]) | MFC (Candida albicans [7]) | MIC95 (Candida albicans [36])
1 µM: MFC (Candida tropicalis [13]) | MIC95 (Pichia kudriavzevii [22]) | MIC95 (Candida albicans [28]) | MFC (Candida parapsilosis [33]) | MFC (Candida albicans [34]) | MFC (Pichia kudriavzevii [35])
32 µM: MIC95 (Candida albicans [31])
0.5 µM: MIC95 (Candida albicans [8]) | MIC (Candida albicans [12]) | MIC (Candida albicans [25])

C[C@@H]1[C@H](O)[C@@H](C)/C=C/C=C/C=C/C=C/C=C/C=C/C=C/[C@H](O[C@@H]2O[C@H](C)[C@@H](O)[C@H](N)[C@@H]2O)C[C@@H]2O[C@](O)(C[C@@H](O)C[C@@H](O)[C@H](O)CC[C@@H](O)C[C@@H](O)CC(=O)O[C@H]1C)C[C@H](O)[C@H]2C(=O)O [AMPHOTERICIN B]
0.125 µM: MIC95 (Candida albicans [6])
0.5 µM: MFC (Candida albicans [10]) | MFC (Candida albicans [20]) | MIC95 (Candida albicans [28])
2 µM: MFC (Candida albicans [11]) | MIC (Candida albicans [12]) | MFC (Candida tropicalis [13]) | MFC (Candida albicans [19]) | MFC (Candida albicans [29]) | MFC (Candida parapsilosis [33]) | MIC95 (Candida parapsilosis [37]) | MFC (Candida albicans [38])
1 µM: MIC95 (Candida albicans [2]) | MIC95 (Candida albicans [3]) | MIC (Candida albicans [4]) | MIC (Candida albicans [5]) | MFC (Candida albicans [7]) | MIC95 (Candida albicans [8]) | MIC (Candida albicans [9]) | MIC (Candida albicans [14]) | MFC (Candida albicans [15]) | MFC (Candida albicans [16]) | MIC (Candida albicans [17]) | MIC (Candida albicans [21]) | MIC95 (Pichia kudriavzevii [22]) | MIC (Candida albicans [24]) | MIC (Candida albicans [25]) | MFC (Candida albicans [26]) | MIC (Candida albicans [30]) | MIC95 (Candida tropicalis [32]) | MFC (Candida albicans [34]) | MFC (Pichia kudriavzevii [35]) | MIC95 (Candida albicans [36])
0.25 µM: MIC95 (Candida albicans [1]) | MIC95 (Candida albicans [18]) | MIC95 (Candida albicans [23]) | MIC95 (Candida albicans [27]) | MIC95 (Candida albicans [31])

Reference: ChEMBL document CHEMBL4177755, “Combating Drug-Resistant Fungi with Novel Imperfectly Amphipathic Palindromic Peptides” (J Med Chem, 2018)
